Reference: ChEMBL document CHEMBL1151917, “Dysideamine, a new sesquiterpene aminoquinone, protects hippocampal neuronal cells against iodoacetic acid-induced cell death” (Bioorg Med Chem, 2009)
Active and inactive are the calls of the source. No cut-off for these calls is given here.

Assays:
[1] = test system: HT-22; assay: Neuroprotective activity against iodoacetic acid-induced cell death in mouse HT22 cells assessed as survival at 10 uM treated 2 hrs after iodoacetic acid challenge measured after 20 hrs by MTT colorimetric assay; format: functional; conditions: read-out: Survival
Procedure, shortened: (§1)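 HT22 cells in DMEM/10% FBS, 5 × 10^3 cells/well, held 24 h at 37 °C under 5% CO2. Switched to DMEM/7.5% FBS with 20 µM iodoacetic acid for 2 h. Medium then replaced with fresh DMEM/10% FBS and compound added in EtOH. After a further 20 h, viability was read by MTT. Mean ± SEM, n = 3.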

[2] = test system: HT-22; assay: Neuroprotective activity against iodoacetic acid-induced cell death in mouse HT22 cells assessed as survival treated 2 hrs after iodoacetic acid challenge measured after 20 hrs by MTT colorimetric assay; format: functional, cell-based; procedure, shortened: as §1
[3] = test system: HT-22; assay: Neuroprotective activity against iodoacetic acid-induced intracellular ATP depletion in mouse HT22 cells assessed as recovery of ATP treated 2 hrs after iodoacetic acid challenge after 4 to 8 hrs; format: functional, cell-based
Procedure, shortened: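 HT22 cells at 5 × 10^3 cells/well were exposed to […] for 2 h in DMEM/7.5% FBS. They were then moved to normal growth medium, with or without compound, for the indicated times. Intracellular ATP was read by CellTiter-Glo luminescence. Mean ± SEM, n = 3.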

[4] = test system: HT-22; assay: Neuroprotective activity in mouse HT22 cells assessed as inhibition of iodoacetic acid-induced intracellular ROS production at 10 uM treated 2 hrs after iodoacetic acid challenge; format: functional, cell-based
Procedure, shortened: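 HT22 cells at 5 × 10^4 cells/well were cultured 24 h, then given 20 µM iodoacetic acid in DMEM/7.5% FBS for 2 h. Cells went to normal growth medium with compound (10 µM) in EtOH. At the indicated times they were washed and loaded with 10 µM DCFH-DA in serum-free medium for 20 min in the dark. After a second wash, fluorescence was read at ex 485/em 530 nm.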

[5] = test system: N2a; assay: Induction of neurite out growth in mouse Neuro2a cells assessed as increase in percent of cells with outgrowth at 3 uM after 48 hrs by phase contrast microscopy; format: functional
Procedure, shortened: (§2)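 Neuro 2A cells in DMEM/10% FBS, seeded at 1 × 10^4 cells per well and grown 24 h. Medium renewed, then compound added in EtOH and cells held 48 h. Scored by phase contrast microscopy: neurite-bearing means processes longer than the cell body diameter. Percent of neurite-bearing cells counted from at least 300 cells in photomicrographs of representative-density areas.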

[6] = test system: N2a; assay: Induction of neurite out growth in mouse Neuro2a cells assessed as increase in percent of cells with outgrowth at 10 uM after 48 hrs by phase contrast microscopy; format: functional; procedure, shortened: as §2
[7] = Cytotoxicity against mouse Neuro2a cells at 10 uM; format: cell-based; conditions: n2a
[8] = test system: N2a; assay: Induction of neuronal differentiation in mouse Neuro2a cells assessed as increase in acetylcholinesterase activity at 3 uM after 48 hrs by colorimetrically; format: functional, cell-based
Procedure, shortened: (§3)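 After 48 h treatment of Neuro 2A cells, AChE production was measured per 5 × 10^4 cells. Read-out was the colorimetric rate of acetylthiocholine hydrolysis.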

[9] = test system: N2a; assay: Induction of neuronal differentiation in mouse Neuro2a cells assessed as increase in acetylcholinesterase activity at 10 uM after 48 hrs by colorimetrically; format: functional, cell-based; procedure, shortened: as §3

COC1=CC(=O)C(O)=C(C[C@@]2(C)CC[C@]3(C)C(C)=CCC[C@H]3[C@H]2C)C1=O [BOLINAQUINONE]
viability at 10 µM [1]: 57%

CC1=CCC[C@H]2[C@@H](C)[C@@](C)(CC3=C(O)C(=O)C=C(N)C3=O)CC[C@]12C [DYSIDEAMINE]
Activity [2]: Dose-dependent effect | viability at 10 µM [1]: 43% | Activity [3]: Active | Activity [4]: Active | Activity [5]: 40% | Activity [6]: 25% | Activity [7]: Non-toxic | Activity [8]: Active | Activity [9]: Active
